This is an account of results in ChEMBL document CHEMBL1130334, “Effect of plasma protein binding on in vivo activity and brain penetration of glycine/NMDA receptor antagonists” (J Med Chem, 1997).

The target in data set [1] is Albumin (Homo sapiens, UniProt P02768). The experiment in a line: Human serum albumin index was measured by retention time on an HPLC column containing human albumin. In outline:
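HPLC on a column containing human serum albumin. Retention volume of each compound is divided by that of a reference standard and normalized so the standard equals 100.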

The target in data set [2] is Glutamate NMDA receptor. Nature of the data set: Affinity for the glycine binding site on rat N-methyl-D-aspartate glutamate receptor 1, determined by displacement of the glycine site antagonist [3H]L-689,560 from rat cortical membranes. Type of data set: cell membranes, Membrane.
The nature of data set [3]: Partition coefficient (logP). The note with it: octanol/water. The format is physicochemical. In outline: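 Octanol/pH 7.4 buffer partition; values were either measured or calculated from tables of π values.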

SMILES strings stand for the structures.

Chain of Albumin (P02768 whole entry): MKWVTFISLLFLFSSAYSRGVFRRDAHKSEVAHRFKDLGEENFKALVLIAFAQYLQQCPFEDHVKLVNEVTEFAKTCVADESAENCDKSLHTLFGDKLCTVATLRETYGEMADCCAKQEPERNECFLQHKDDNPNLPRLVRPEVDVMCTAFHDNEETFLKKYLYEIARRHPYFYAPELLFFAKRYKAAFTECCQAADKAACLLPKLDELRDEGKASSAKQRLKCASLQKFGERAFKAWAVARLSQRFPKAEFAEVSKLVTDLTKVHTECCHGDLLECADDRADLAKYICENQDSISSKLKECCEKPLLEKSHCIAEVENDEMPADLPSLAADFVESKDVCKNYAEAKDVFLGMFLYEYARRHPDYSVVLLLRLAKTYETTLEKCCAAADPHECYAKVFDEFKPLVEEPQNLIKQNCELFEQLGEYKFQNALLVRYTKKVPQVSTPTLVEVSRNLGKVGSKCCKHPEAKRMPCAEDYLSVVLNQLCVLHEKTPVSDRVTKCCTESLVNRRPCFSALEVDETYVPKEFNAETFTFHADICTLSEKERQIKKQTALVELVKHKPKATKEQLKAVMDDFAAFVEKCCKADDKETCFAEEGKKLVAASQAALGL

As to `C=CCOC(=O)c1c(O)c2ccc(Cl)cc2[nH]c1=O`, in data set [1], the HSAI was found to be 6. As usually defined, the IC50 is the concentration needed to halve the response being measured. Read a high IC50 as weaker potency in that assay. The molecule `CCOC(=O)c1c(O)c2ccc(I)cc2[nH]c1=O` returned an HSAI in data set [1] of 7. The molecule further yielded an IC50 in data set [2] of 30 µM. For `Oc1nc2cc(Cl)ccc2c(O)c1-c1cccc(C#Cc2ccccc2)c1` the same measures were 577 and 0.0343 µM. The like results for `Cc1ccccc1Oc1cccc(-c2c(O)nc3cc(Cl)ccc3c2O)c1` were, in that order, 163 and 0.0013 µM. For `CCc1cc(Cl)cc2nc(O)c(-c3ccccc3)c(O)c12`, the HSAI in data set [1] came to 103. Consider `Cc1cn(-c2c(O)nc3cc(Cl)ccc3c2O)c2ccccc12`, for which, in data set [1], the HSAI is recorded as 57. In data set [1], `Oc1nc2cc(Cl)ccc2c(O)c1-c1cccc(OCC2CC2)c1` gave an HSAI of 21. Also, the IC50 in data set [2] amounted to 0.0378 µM. As a reminder, the logP is the decadic logarithm of the partition coefficient of the neutral form, usually between octanol and water. `O=c1[nH]c2cc(Cl)ccc2c(O)c1-c1cccc(Oc2ccsc2)c1` had an HSAI in data set [1] of 82. The logP in data set [3] was determined as 2.75. In data set [1], `Oc1nc2cc(Cl)ccc2c(O)c1-c1cccc(-n2ccc3ccccc32)c1` showed an HSAI of 322. The molecule `CCc1cc(Cl)cc2nc(O)c(-c3cccc(Oc4ccccc4)c3)c(O)c12` displayed an HSAI in data set [1] of 837. The molecule further returned an IC50 in data set [2] of 0.00195 µM. For `Nc1c(-c2ccccc2)c(=O)[nH]c2cc(Cl)ccc12` the same measures were 7 and 6.75 µM. The like results for `Cc1ccc(-c2c(O)nc3cc(Cl)ccc3c2O)cc1` were, in that order, 13 and 0.391 µM. Take `Oc1nc2cc(Cl)ccc2c(O)c1-c1ccco1`: in data set [1], the HSAI came to 6. Still for that read-out and setting: then `CCOC(=O)c1c(O)c2ccc([N+](=O)[O-])cc2[nH]c1=O`, with 1. On to `O=C(c1ccc(Br)s1)c1c(O)nc2cc(Cl)ccc2c1O`, for which the HSAI in data set [1] worked out at 40. Also, the IC50 in data set [2] was determined as 0.954 µM. For `COc1cccc(-c2c(O)nc3cc(Cl)ccc3c2O)c1` the same measures were 10 and 0.204 µM. `O=c1[nH]c2cc(Cl)ccc2c(O)c1-c1cccc(Cc2ccccc2)c1` registered an HSAI in data set [1] of 126. In data set [3], this molecule returned a logP of 2.83. The like results for `Oc1nc2cc(Cl)ccc2c(O)c1-c1ccc2c(c1)Oc1ccccc1O2` were, in that order, 260 and 4.5. With `Oc1nc2cc(Cl)ccc2c(O)c1-c1cccc(Cc2ccoc2)c1`, the HSAI in data set [1] was 50. Further, the IC50 in data set [2] was 0.0089 µM. With `CCOC(=O)c1c(O)c2ccc(Cl)cc2[nH]c1=O`, the IC50 in data set [2] is 16.7 µM. This molecule displayed a logP in data set [3] of 0.7. With `CC(=O)c1cc(Cc2cccc(-c3c(O)c4ccc(Cl)cc4[nH]c3=O)c2)ccc1O`, the HSAI in data set [1] amounted to 75. Besides, the IC50 in data set [2] is 0.0427 µM. In the case of `Oc1nc2cc(Cl)ccc2c(O)c1-c1cccc(C2=CCc3ccccc32)c1`, the HSAI in data set [1] is on record as 571. The molecule further gave a 50% inhibitory concentration (IC50) in data set [2] of 0.006 µM. The molecule `O=C(c1c(O)nc2cc(Cl)ccc2c1O)C1CC1` had an HSAI in data set [1] of 6. Further, the logP in data set [3] stood at 0.35. In data set [1], `COc1ccccc1Cc1cccc(-c2c(O)nc3cc(Cl)ccc3c2O)c1` showed an HSAI of 118. In data set [2], this molecule showed an IC50 of 0.008 µM. `O=C(c1c(O)nc2cc(Cl)ccc2c1O)c1csc2ccccc12` registered an HSAI in data set [1] of 59. In addition, the IC50 in data set [2] turned out to be 2.23 µM. For `O=c1[nH]c2ccccc2c(O)c1-c1ccccc1` the same measures were 2 and 7.5 µM. In turn, `O=C(OCC#Cc1cccc(O)c1)c1c(O)c2ccc(Cl)cc2[nH]c1=O` had an HSAI in data set [1] of 213. As for `O=c1[nH]c2cc(Cl)ccc2c(O)c1-c1cccc(NCc2ccccc2)c1`, in data set [1], the HSAI stood at 76. The same molecule gave an IC50 in data set [2] of 0.0096 µM. The like results for `O=C(O)c1cccc(-c2c(O)nc3cc(Cl)ccc3c2O)c1` were, in that order, 9 and 0.0756 µM. The molecule `Oc1nc2cc(Cl)ccc2c(O)c1-c1cccc(-c2ccccc2)c1` returned an HSAI in data set [1] of 117. Consider `O=C(CCc1c(C(=O)O)[nH]c2cc(Cl)cc(Cl)c12)Nc1ccccc1`, for which the HSAI in data set [1] is given as 142. For the same molecule, the IC50 in data set [2] was found to be 0.0364 µM. For `Oc1nc2cc(Cl)ccc2c(O)c1-c1ccc(F)cc1` the same measures were 8 and 0.658 µM. For `COc1ccc(-c2c(O)c3ccc(Cl)cc3[nH]c2=O)cc1` the same measures were 8 and 0.421 µM. The like results for `CN(Cc1cccc(-c2c(O)nc3cc(Cl)ccc3c2O)c1)c1ccccc1` were, in that order, 140 and 0.0117 µM.

`O=[N+]([O-])c1cc([N+](=O)[O-])c2nc(O)c(O)nc2c1` yielded an HSAI in data set [1] of 4.

In turn, `O=C(CC1CCc2cc(Br)cc3[nH]c(=O)c(=O)n1c23)Nc1ccccc1` (stereo unspecified) yielded an HSAI in data set [1] of 24. The molecule further returned an IC50 in data set [2] of 0.024 µM. In data set [3], the logP is 2.78.

Molecule `O=C(O)c1cc(O)c2ccc(Cl)cc2n1` [7-CHLOROKYNURENIC ACID] registered an HSAI in data set [1] of 2. Besides, the logP in data set [3] came out at 1.15.

In data set [1], `CNCc1ccc(Cc2cccc(-c3c(O)nc4cc(Cl)ccc4c3O)c2)cc1` showed an HSAI of 13. Besides, the IC50 in data set [2] was 0.124 µM. For `Cc1ccc(Oc2cccc(-c3c(O)nc4cc(Cl)ccc4c3O)c2)cc1` the same measures were 310 and 0.0078 µM. The like results for `O=C(c1cccs1)c1c(O)c2ccc(Cl)cc2[nH]c1=O` were, in that order, 9 and 1.09 µM. For the molecule `O=C(OCCc1cccs1)c1c(O)nc2cc(Cl)ccc2c1O`, in data set [1], the HSAI was 44. As to `O=C(OCCc1ccsc1)c1c(O)nc2cc(Cl)ccc2c1O`, in data set [1], the HSAI was 45. In data set [2], this molecule showed an IC50 of 3 µM. In turn, `Oc1nc2cc(Cl)ccc2c(O)c1-c1ccsc1` yielded an HSAI in data set [1] of 11. Also, the IC50 in data set [2] is 0.352 µM.

For the molecule `O=C(c1ccccc1)c1cccc(-c2c(O)nc3cc(Cl)ccc3c2O)c1`, in data set [1], the HSAI turned out to be 58. In data set [2], the IC50 was 0.0036 µM. Turning to `Oc1nc2cc(Cl)ccc2c(O)c1-c1cccc(NCc2ccsc2)c1`, the HSAI in data set [1] turned out to be 68.

In data set [1], `Cc1cccc(-c2c(O)nc3cc(Cl)ccc3c2O)c1` displayed an HSAI of 14. Further, in data set [2], the IC50 stood at 0.084 µM. In data set [1], `O=C(c1ccco1)c1c(O)nc2cc(Cl)ccc2c1O` had an HSAI of 3. As to `CSc1ccc(Cc2cccc(-c3c(O)nc4cc(Cl)ccc4c3O)c2)cc1`, the HSAI in data set [1] was found to be 267. Further, the concentration for half-maximal inhibition (IC50) in data set [2] is 0.0024 µM.

In data set [1], `O=C(c1ccc(Cl)s1)c1c(O)nc2cc(Cl)ccc2c1O` came in with an HSAI of 26. In data set [2], this molecule yielded a concentration for half-maximal inhibition (IC50) of 1.52 µM.

For the molecule `COCCOCOc1ccc(Cc2cccc(-c3c(O)nc4cc(Cl)ccc4c3O)c2)cc1`, the HSAI in data set [1] turned out to be 56. This molecule gave an IC50 in data set [2] of 0.0036 µM.

As to `Oc1nc2cc(Cl)ccc2c(O)c1-c1cccc(OCc2ccccc2)c1`, in data set [1], the HSAI was found to be 118. In data set [2], this molecule yielded an IC50 of 0.0122 µM.

Consider `C=C(C)COc1cccc(-c2c(O)nc3cc(Cl)ccc3c2O)c1`, for which, in data set [1], the HSAI stood at 31. In data set [2], this molecule had an IC50 of 0.0109 µM.

As to `Oc1nc2cc(Cl)ccc2c(O)c1-c1cccc(Cc2cccc3ccccc23)c1`, the HSAI in data set [1] turned out to be 629. In data set [2], this molecule had an IC50 of 0.0279 µM. For `Cn1cccc1-c1c(O)nc2cc(Cl)ccc2c1O` the same measures were 3 and 0.818 µM. Consider `O=C(Cc1ccccc1)c1c(O)c2ccc(Cl)cc2[nH]c1=O`, for which the HSAI in data set [1] is listed as 28. In data set [3], this molecule yielded a logP of 1.66.

In data set [1], `CN(C)Cc1sccc1Oc1cccc(-c2c(O)nc3cc(Cl)ccc3c2O)c1` showed an HSAI of 13. Besides, the IC50 in data set [2] was 0.0326 µM.
